Assay results taken from ChEMBL document CHEMBL3045489, “Synthesis, fungicidal activity, and QSAR of a series of 2-dichlorophenyl-3-triazolylpropyl ethers” (J Agric Food Chem, 2000).
≈ marks a conversion by molar mass, not a printed value.

Tests used:
Fusarium graminearum = test: Antifungal activity against Fusarium graminearum assessed as inhibition of radial growth on potato dextrose; format: functional, organism-based
Procedure, shortened: (§1)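 Radial growth inhibition on potato dextrose or Czapek agar across 100-0.1 mg L-1. ED50 calculated for each compound.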

Botrytis cinerea = test: Antifungal activity against Botryotinia fuckelianaassessed as inhibition of radial growth on potato dextrose; format: functional, organism-based; procedure, shortened: as §1
Ustilago maydis = test: Antifungal activity against Ustilago maydis assessed as inhibition of radial growth on potato dextrose; format: functional, organism-based; settings: Mycosarcoma maydis
Cercospora beticola = test: Antifungal activity against Cercospora beticola assessed as inhibition of radial growth on potato dextrose; format: functional, organism-based; procedure, shortened: as §1
Uromyces appendiculatus = test: Fungicidal activity against Uromyces appendiculatus inoculated in Phaseolus vulgaris placed in growth room after 24 hr incubation assessed as direct protection after 6 to 10 days; format: functional
Procedure, shortened: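 Bean plants grown at 22 ± 1 °C, 80 ± 10% RH. Compound in acetone/water (1:4 v/v) with Tween 20 (0.4 mg mL-1) was sprayed on leaves until moist at 100 to 0.001 mg L-1. One day later leaves were inoculated with U. appendiculatus uredospores (1 × 10^5 spores mL-1), held 24 h at 22 ± 2 °C and 100% RH, then moved to the growth room. Scored at 6, 8 and 10 days as MIC.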

Pyrenophora teres = test: Antifungal activity against Pyrenophora teres assessed as inhibition of radial growth on potato dextrose; format: functional, organism-based
Oculimacula yallundae = test: Antifungal activity against Oculimacula yallundae assessed as inhibition of radial growth on potato dextrose; format: functional, organism-based; procedure, shortened: as §1
Podosphaera fuliginea = test: Fungicidal activity against Podosphaera fuliginea inoculated in […] placed in growth room after 24 hr incubation assessed as direct protection after 6 to 10 days; format: functional
Bipolaris maydis = test: Antifungal activity against Cochliobolus heterostrophus assessed as inhibition of radial growth on potato dextrose; format: functional, organism-based; procedure, shortened: as §1

Row | Structure (SMILES) | EC50 (Fusarium graminearum) [µg/mL] | EC50 (Botrytis cinerea) [µg/mL] | EC50 (Ustilago maydis) [µg/mL] | EC50 (Cercospora beticola) [µg/mL] | MIC (Uromyces appendiculatus) [µg/mL] | EC50 (Pyrenophora teres) [µg/mL] | EC50 (Oculimacula yallundae) [µg/mL] | MIC (Podosphaera fuliginea) [µg/mL] | EC50 (Bipolaris maydis) [µg/mL]
1 | Clc1ccc(C(COCc2ccc(OCc3cccc(OCc4ccccc4)c3)cc2)Cn2cncn2)c(Cl)c1 (racemic) | > 200 | 25 (≈ 43.5 µM) | 0.2 (≈ 0.348 µM) | 0.9 (≈ 1.57 µM) | 140 (≈ 244 µM) | 1.3 (≈ 2.26 µM) | 1.8 (≈ 3.13 µM) | – | –
2 | C=C(Cl)COCC(Cn1cncn1)c1ccc(Cl)cc1Cl (racemic) | 12 (≈ 34.6 µM) | 0.8 (≈ 2.31 µM) | 0.5 (≈ 1.44 µM) | 0.23 (≈ 0.664 µM) | > 100 | 2 (≈ 5.77 µM) | 0.5 (≈ 1.44 µM) | – | –
3 | Clc1ccc(C(COCCCc2ccccc2)Cn2cncn2)c(Cl)c1 (racemic) | 18 (≈ 46.1 µM) | 2.3 (≈ 5.89 µM) | 0.15 (≈ 0.384 µM) | 0.18 (≈ 0.461 µM) | 200 (≈ 512 µM) | 1.3 (≈ 3.33 µM) | 2.3 (≈ 5.89 µM) | 100 (≈ 256 µM) | 0.19 (≈ 0.487 µM)
4 | Clc1ccc(C(COCc2ccc3ccccc3c2)Cn2cncn2)c(Cl)c1 (racemic) | 130 (≈ 315 µM) | 2.8 (≈ 6.79 µM) | 0.18 (≈ 0.437 µM) | 0.23 (≈ 0.558 µM) | 120 (≈ 291 µM) | 0.25 (≈ 0.606 µM) | 1 (≈ 2.43 µM) | 50 (≈ 121 µM) | 0.15 (≈ 0.364 µM)
5 | CC(C)=CCOCC(Cn1cncn1)c1ccc(Cl)cc1Cl (racemic) | 40 (≈ 118 µM) | 0.9 (≈ 2.65 µM) | 0.22 (≈ 0.647 µM) | 0.18 (≈ 0.529 µM) | 160 (≈ 470 µM) | 0.5 (≈ 1.47 µM) | 1 (≈ 2.94 µM) | 100 (≈ 294 µM) | 0.13 (≈ 0.382 µM)
6 | C=C(C)COCC(Cn1cncn1)c1ccc(Cl)cc1Cl (racemic) | 13 (≈ 39.8 µM) | 1.2 (≈ 3.68 µM) | 0.25 (≈ 0.766 µM) | 0.15 (≈ 0.46 µM) | 150 (≈ 460 µM) | 0.75 (≈ 2.3 µM) | 0.5 (≈ 1.53 µM) | 50 (≈ 153 µM) | 0.1 (≈ 0.307 µM)
7 | Clc1ccc([C@@H](COCc2ccccc2)Cn2cncn2)c(Cl)c1 | 13 (≈ 35.9 µM) | 1.3 (≈ 3.59 µM) | 0.09 (≈ 0.248 µM) | 0.18 (≈ 0.497 µM) | 50 (≈ 138 µM) | 0.35 (≈ 0.966 µM) | 0.6 (≈ 1.66 µM) | 100 (≈ 276 µM) | 0.25 (≈ 0.69 µM)
8 | Clc1ccc(C(COCc2ccc(OCc3ccc(OCc4ccccc4)cc3)cc2)Cn2cncn2)c(Cl)c1 (racemic) | > 200 | 100 (≈ 174 µM) | 0.2 (≈ 0.348 µM) | 0.18 (≈ 0.313 µM) | > 100 | 0.2 (≈ 0.348 µM) | 0.16 (≈ 0.278 µM) | – | –
9 | Clc1ccc(C(COC/C=C/c2ccccc2)Cn2cncn2)c(Cl)c1 (racemic) | 40 (≈ 103 µM) | 3 (≈ 7.73 µM) | 0.1 (≈ 0.258 µM) | 0.2 (≈ 0.515 µM) | 140 (≈ 361 µM) | 0.47 (≈ 1.21 µM) | 1.3 (≈ 3.35 µM) | 10 (≈ 25.8 µM) | 0.18 (≈ 0.464 µM)
10 | OCCCOCC(Cn1cncn1)c1ccc(Cl)cc1Cl (racemic) | 75 (≈ 227 µM) | 70 (≈ 212 µM) | 1 (≈ 3.03 µM) | 1.7 (≈ 5.15 µM) | > 200 | 8 (≈ 24.2 µM) | 2.5 (≈ 7.57 µM) | > 100 | 1.3 (≈ 3.94 µM)
11 | Clc1ccc(C(COCc2cccs2)Cn2cncn2)c(Cl)c1 (racemic) | 1.5 (≈ 4.07 µM) | 2 (≈ 5.43 µM) | 0.1 (≈ 0.272 µM) | 0.2 (≈ 0.543 µM) | 200 (≈ 543 µM) | 0.7 (≈ 1.9 µM) | 1.2 (≈ 3.26 µM) | 100 (≈ 272 µM) | 0.2 (≈ 0.543 µM)
12 | O=[N+]([O-])c1ccc(COCC(Cn2cncn2)c2ccc(Cl)cc2Cl)cc1 (racemic) | > 200 | 2.8 (≈ 6.88 µM) | 0.08 (≈ 0.196 µM) | 0.09 (≈ 0.221 µM) | 43 (≈ 106 µM) | 0.75 (≈ 1.84 µM) | 0.18 (≈ 0.442 µM) | 10 (≈ 24.6 µM) | 0.15 (≈ 0.368 µM)
13 | Clc1ccc(COCC(Cn2cncn2)c2ccc(Cl)cc2Cl)c(Cl)c1 (racemic) | 12 (≈ 27.8 µM) | 1 (≈ 2.32 µM) | 0.09 (≈ 0.209 µM) | 0.18 (≈ 0.417 µM) | 30 (≈ 69.6 µM) | 0.35 (≈ 0.812 µM) | 0.65 (≈ 1.51 µM) | 10 (≈ 23.2 µM) | 0.28 (≈ 0.649 µM)
14 | Clc1ccc([C@H](COCc2ccccc2)Cn2cncn2)c(Cl)c1 | 18 (≈ 49.7 µM) | 3 (≈ 8.28 µM) | < 0.1 | 0.16 (≈ 0.442 µM) | 50 (≈ 138 µM) | 0.5 (≈ 1.38 µM) | 0.41 (≈ 1.13 µM) | 80 (≈ 221 µM) | 0.25 (≈ 0.69 µM)
15 | Clc1ccc(C(COCc2ccc(OCc3ccccc3)cc2)Cn2cncn2)c(Cl)c1 (racemic) | > 200 | 3.5 (≈ 7.47 µM) | 0.14 (≈ 0.299 µM) | 0.2 (≈ 0.427 µM) | 35 (≈ 74.7 µM) | 0.22 (≈ 0.47 µM) | 0.5 (≈ 1.07 µM) | 10 (≈ 21.4 µM) | 0.15 (≈ 0.32 µM)
16 | N#CCCOCC(Cn1cncn1)c1ccc(Cl)cc1Cl (racemic) | 32 (≈ 98.4 µM) | 18 (≈ 55.4 µM) | 4 (≈ 12.3 µM) | 4 (≈ 12.3 µM) | 250 (≈ 769 µM) | 32 (≈ 98.4 µM) | 20 (≈ 61.5 µM) | 60 (≈ 185 µM) | 8.5 (≈ 26.1 µM)
17 | Clc1ccc(C(COCc2cccc(Oc3ccccc3)c2)Cn2cncn2)c(Cl)c1 (racemic) | > 200 | 8 (≈ 17.6 µM) | 0.16 (≈ 0.352 µM) | 0.14 (≈ 0.308 µM) | 50 (≈ 110 µM) | 0.85 (≈ 1.87 µM) | 5 (≈ 11 µM) | 12 (≈ 26.4 µM) | 150 (≈ 330 µM)
18 | C#CCOCC(Cn1cncn1)c1ccc(Cl)cc1Cl (centres undefined) | 25 (≈ 80.6 µM) | 3.6 (≈ 11.6 µM) | 0.5 (≈ 1.61 µM) | 0.3 (≈ 0.967 µM) | > 100 | 1.4 (≈ 4.51 µM) | 0.5 (≈ 1.61 µM) | – | –
